Assay outcomes (PubChem BioAssay)
SIAE primary – inhibitors of human sialic acid acetylesterase SIAE; SIAE FP-Rh probe binding, fluorescence polarization; inhibition, % at 9.66 µM; actives 0.69% (n = 370,000);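 active means inhibition above a cutoff: mean of compounds within the control limits plus 3 SD of those, cut at about 17% in these data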
Target sequence (Q9HAT2 whole entry, looked up): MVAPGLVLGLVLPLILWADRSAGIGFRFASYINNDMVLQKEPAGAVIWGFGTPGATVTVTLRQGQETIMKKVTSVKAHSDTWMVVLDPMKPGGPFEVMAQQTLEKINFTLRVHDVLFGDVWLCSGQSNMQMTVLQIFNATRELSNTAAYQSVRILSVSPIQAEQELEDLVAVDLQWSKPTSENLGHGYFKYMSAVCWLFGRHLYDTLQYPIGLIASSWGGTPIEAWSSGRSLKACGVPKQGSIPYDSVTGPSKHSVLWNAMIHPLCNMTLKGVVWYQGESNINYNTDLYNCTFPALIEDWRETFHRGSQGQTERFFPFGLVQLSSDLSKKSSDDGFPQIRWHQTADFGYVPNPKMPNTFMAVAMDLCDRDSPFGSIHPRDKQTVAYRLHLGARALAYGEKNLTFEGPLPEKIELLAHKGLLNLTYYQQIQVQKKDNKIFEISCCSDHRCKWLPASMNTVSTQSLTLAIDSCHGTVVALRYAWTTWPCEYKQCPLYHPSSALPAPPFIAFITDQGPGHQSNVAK
mABHD4 FP – inhibitors of mouse ABHD4; actives 0.54% (n = 370,000); inhibition, % at 8.92 µM; AID 720543; purified mABHD4, FP-Rh probe fluorescence polarization; Q8VD66;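 active means inhibition exceeding the mean over every tested compound plus 3 SD, cut at about 30% in these data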
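Assay system: Wild-type mouse ABHD4 protein | Medium: HEPES pH 7.0 buffer, 150 mM NaCl, 0.01% Pluronic F-127 | Incubation: Enzyme–compound pre-incubation 45 min, then probe 60 min, both 25 °C | Technique: Fluorescence polarization with parallel and perpendicular emission, 525/598 nm | Evaluation: % inhibition of FP-Rh probe binding versus controls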
PRMT1 inh – inhibitors of human PRMT1. recombinant PRMT1, activity-based probe fluorescence polarization. inhibition, % at 2.79 µM. actives 1.3% (n = 370,000). AID 652257;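 active means inhibition above about 21% made by adding two undisclosed values, limit read from the data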
TCR CD3 inh – blocks the human TCR-CD3 interaction. TAMRA-labeled TCR probe fluorescence, biochemical. inhibition, % at 9.4 µM. actives 0.37% (n = 360,000); in the data active means inhibition above about 19%;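 further: recombinant mutant TCR 2C K166C tagged with TAMRA read by polarization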
HTRA1 inhibitor – HTRA1 (human) protease inhibition | actives 0.5% (n = 340,000) | recombinant HTRA1, FP-rhodamine activity-based probe, fluorescence polarization | inhibition, % at 5.96 µM | Q92743 | AID 504803; in the data active means inhibition above about 36%
SIAE confirm – confirmation of human SIAE inhibitors. SIAE FP-Rh activity-based probe, fluorescence polarization. actives 13% (n = 2,300). inhibition, % at 9.66 µM. shares compounds with SIAE primary. AID 1117263;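 active means mean inhibition of the replicates above the hit cutoff set in the primary screen, cut at about 17% in these data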;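 further: inhibitors lower polarization as more probe stays unbound to SIAE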
Hits are given with their value; . = inactive; / = not tested or not shown. The list is not random: actives were taken first. Their share in the collection is about 2.6%.

SMILES	SIAE primary	mABHD4 FP	PRMT1 inh	TCR CD3 inh	HTRA1 inhibitor	SIAE confirm
CCOC(=O)C1=C(O)/C(=C\c2cccs2)N=C1C	.	.	.	.	.	/
Nc1ccc2[nH]c(=S)[nH]c2c1	.	.	.	.	.	/
CC1(C)CC(=O)C(C=NCC(N)=O)=C(O)C1	17.7	.	.	.	.	.
CC(/C=C(\NC(=O)c1ccccc1)C(=O)N=Nc1c(O)[nH]c2ccc(C)cc12)=C\c1ccccc1	20.8	.	.	.	.	.
CCOC(=O)c1c(C)[nH]c(C(=O)OCC(=O)Nc2cc(C)nn2-c2ccccc2)c1C	18	.	.	.	.	.
COc1cccc(Nc2nc(-c3cccc(N4C(=O)c5ccccc5C4=O)c3)cs2)c1	24	.	.	.	.	.
Cc1ccccc1N1CCN(C2=NC(=O)/C(=C/c3cn[nH]c3-c3ccccc3)S2)CC1	23.7	.	.	.	.	.
C[C@H](O)[C@@H]1CN2CCc3c([nH]c4cccc(-c5ccccc5)c34)[C@@H]2C[C@@H]1N(C)CC1CCCCC1	.	.	.	/	/	/
CCCSc1nnc(-c2cccc(S(=O)(=O)N(C)C)c2)n1-c1cc(OC)ccc1OC	.	.	.	.	.	/
COc1cc(OC)c2cc(C(=O)N/N=C/c3ccccc3O)[nH]c2c1	25	.	.	.	.	.
Cc1ccc2cccc(N)c2n1	32.1	.	.	.	.	.
COc1ccc(NS(=O)(=O)c2cc(NC(=O)c3ccc(=O)[nH]c3)ccc2N2CCCC2)cc1	22.9	.	.	.	.	.
COC(=O)c1c([N+](=O)[O-])c(OC)c(OC)c(OC)c1[N+](=O)[O-]	19	.	.	.	.	.
O=C(Nc1ccc2[nH]c(=S)sc2c1)Nc1ccccc1F	26.2	.	.	.	.	.
O=C1NC[C@@H]2CCCN2C1=O	.	.	.	.	/	/
CCN(CCO)C(=O)c1ccc2nc(Cc3ccc(OC)cc3)oc2c1	24.0	.	.	.	.	.
CC(=O)Nc1ccc(CNc2nc(NC(C)C)nc3cc(-c4ccccc4)sc23)cc1	55	.	.	.	/	53
COC(=O)c1cc2c(c3c4cc(F)ccc4n(C(=O)c4ccccc4)c13)C(=O)N(C1CCCCC1)C2	.	.	.	.	/	/
COC(=O)c1ccc(S(=O)(=O)N2CCC(NC(=O)CCC3CCCC3)CC2)cc1	.	.	.	/	/	/
Cc1ccc(-c2csc(N/N=C/c3ccco3)n2)c(C)c1	18.5	.	.	.	.	.
Cc1onc(C(=O)N2CCN(C(c3ccc(F)cc3)c3ccc(F)cc3)CC2)c1[N+](=O)[O-]	.	.	.	/	/	/
Nc1c(C(=O)NCC(O)c2ccccc2)cnn1-c1ccccc1 (stereo not given)	.	.	.	/	/	/
COc1ccc(N2CCN(C(=O)c3cccc(S(=O)(=O)N4CCc5ccccc54)c3)CC2)cc1	90	.	.	.	.	.
O=C(Cn1c(=O)c2cccn2c2cccnc21)NCCCN1CCN(c2ccc(Cl)cc2)CC1	.	.	.	/	/	/
Cc1cccc(C(=O)OCC(=O)NC(C)CCc2ccccc2)c1 (stereo not given)	.	.	.	.	.	/
SMILES	SIAE primary	mABHD4 FP	PRMT1 inh	TCR CD3 inh	HTRA1 inhibitor	SIAE confirm
C[C@H](NS(=O)(=O)c1ccc([N+](=O)[O-])cc1)C(=O)NCCNC(=O)[C@@H](C)NS(=O)(=O)c1ccc([N+](=O)[O-])cc1	.	.	.	/	/	/
Cc1ccc(OCC(=O)Nc2ccc(S(=O)(=O)N3CCN(C)CC3)cc2)cc1	17.6	.	.	.	.	.
C[C@@H]1[C@@H](Sc2ccccc2)CC(=O)O[C@@H]1c1ccc(-c2ccccc2)cc1	.	.	.	.	.	/
O=C1[C@@H](CCc2ccccc2)[C@@H]2c3cc4ccccc4cc3C=NN2[C@@H]2c3cc4ccccc4cc3C=NN12	.	.	.	/	/	/
CC1(C)Cc2c(C#N)c(NCc3ccco3)nc(-c3ccco3)c2CO1	.	.	.	.	.	/
CC(C(=O)Nc1c2c(cc3c1CCC3)CCC2)N1CCCC1 (stereo not given)	20.4	.	.	.	.	.
O=C(CCC(=O)N(CC(=O)NC1CCCC1)c1cccc(F)c1)Nc1nccs1	17.9	.	.	.	.	.
Cc1ccc(NC(=O)NNC(=O)c2cc3ccccc3cc2O)c(C)c1	22	.	.	.	.	.
NNc1nc2ccccc2nc1C(F)(F)F	.	.	.	.	.	/
Cn1ccc2c(N3CCCC3)cc3c(c21)C1CCC3O1 (stereo not given)	20	.	.	.	/	.
COc1ccc(NC(=O)C(CCCCNC(=O)OC(C)(C)C)NC2(C(=O)NCCc3c[nH]c4ccccc34)CCCCC2)cc1 (stereo not given)	.	.	.	/	/	/
COC(=O)c1cc2c(c3c4cc(C)ccc4n(S(=O)(=O)c4ccc(OC)cc4)c13)C(=O)N(C)C2	.	.	.	.	/	/
O=C1CCCN1c1ccc(S(=O)(=O)N2CCCCC2)cc1	17.2	.	.	.	.	.
COc1cc(/C=N/Nc2nc(-c3ccc(S(=O)(=O)N(C)C)cc3)cs2)ccc1O	17	.	.	.	.	.
C[C@H]1[C@@H](NC(=O)/C=C/c2ccccc2)CC[C@@]23CCCN2C(=O)CCC[C@@H]13	.	.	.	/	/	/
Cc1c(CC(=O)O)c(=O)oc2cc(OCc3nn[nH]n3)ccc12	18	.	.	.	.	.
CCc1ccc(O)c(N=Cc2cccc(C)c2O)c1	.	.	.	.	.	/
O=C(O)C(Cc1ccccc1)N1C(=O)CCC1=O (stereo not given)	.	.	.	.	.	/
CN1C(=O)CC(Sc2ccccc2C(=O)O)C1=O (stereo not given)	.	.	.	.	.	/
CCCC(=O)NCc1ccc2c(c1)cc(C)n2C	.	.	.	.	.	/
CC(=O)Nc1cc(-c2ccccc2N(C)C)cn2c(-c3ccccc3)cnc12	.	.	.	.	/	/
CC(=O)NC(=S)Nc1ccc(NC(=S)NC(=O)/C=C/c2ccco2)cc1	31.0	.	.	.	.	.
Cc1ccc(Cl)cc1NC(=O)Cn1c(C)csc1=O	23	.	.	.	.	.
COc1ccc(C(=O)Oc2ccc3c(C)cc(=O)oc3c2C(C)=O)cc1	17	.	.	.	.	.
COc1cc(/C=N/NC(=O)CSc2cc(C)c(Br)cc2C)ccc1O	.	.	.	.	.	/
Nc1ccc2nn(-c3ccccc3)nc2c1	19	.	.	.	.	.
Cc1ccc(OCCn2cc(/C(N)=N/O)c3ccccc32)cc1C	19.7	.	.	.	.	.
COC(=O)[C@]12C[C@H](CC(=O)NCc3ccc(OC)c(OC)c3)C(=O)N(Cc3ccc(Cl)cc3Cl)C1=C[C@H](C(C)(C)C)O[C@@H]2C	.	.	.	/	/	/
